Experimental data published in publication PMC2583325 (Insect biochemistry and molecular biology, 2008).

What was measured:
AM-33 = biological target: T1, AM-33 (Argas monolakensis, UniProt Q09JW0); assay: isothermal titration calorimetry; type: binding
T1 sequence (Q09JW0 19-179): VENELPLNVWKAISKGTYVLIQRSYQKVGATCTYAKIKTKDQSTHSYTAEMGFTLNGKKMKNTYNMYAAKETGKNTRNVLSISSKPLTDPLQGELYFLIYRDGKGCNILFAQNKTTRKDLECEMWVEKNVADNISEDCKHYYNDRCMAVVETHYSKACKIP
Outline: (§1)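 Recombinantly expressed tick salivary lipocalin, checked for quality, in isothermal titration calorimetry on a VP-ITC instrument. Protein at 2 µM titrated against 20 µM lipid-derived ligand (fatty acid, leukotrienes, thromboxane analogues, prostaglandin, PAF) unless otherwise indicated. Stoichiometry (N), KD, ΔH and TΔS fitted per titration; S.E.M. is deviation of the data from the fit.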

TSGP4 = biological target: T2, TSGP4 (Ornithodoros kalahariensis, UniProt Q8I9T9); assay: isothermal titration calorimetry; type: binding
T2 sequence (Q8I9T9 21-176): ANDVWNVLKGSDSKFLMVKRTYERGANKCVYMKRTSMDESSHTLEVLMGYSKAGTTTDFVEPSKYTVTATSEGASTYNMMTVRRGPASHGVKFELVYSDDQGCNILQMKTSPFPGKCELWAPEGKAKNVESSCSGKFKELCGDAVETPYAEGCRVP
Outline: as §1

Row | SMILES | Kd (AM-33) [nM] | Kd (TSGP4) [nM]
1 | CCCCC/C=C\C[C@@H](O)/C=C/C=C/C=C\[C@@H](O)CCCC(=O)O [LTB4] | 587 ± 286 | 1000 ± 476
2 | CCCCC/C=C\C/C=C\C/C=C\C/C=C\CCCC(=O)O [Arachidonic acid] | 613 ± 198 | 155 ± 43
3 | CCCCC/C=C\C\C=C/C=C/C=C/[C@@H](SC[C@H](N)C(=O)O)[C@@H](O)CCCC(=O)O [LTE4] | 68 ± 6.6 | 10.8 ± 2
4 | CCCCC/C=C\C\C=C/C=C/C=C/[C@@H](SC[C@H](N)C(=O)NCC(=O)O)[C@@H](O)CCCC(=O)O [LTD4] | ≤ 2 | ≤ 2
5 | CCCCC/C=C\C\C=C/C=C/C=C/[C@@H](SC[C@H](NC(=O)CC[C@H](N)C(=O)O)C(=O)NCC(=O)O)[C@@H](O)CCCC(=O)O [LTC4] | 2.2 ± 0.4 | ≤ 2
